Experimental data from paper PMC9102048 (RSC Advances, 2022).
Where two headings read alike, the source gives them in different places.

Assays:
[1] = system: NIH3T3 cells; experiment: CCK8 anti-proliferative assay, mouse fibroblast cell line; assay type: cell-based; details: for IC50: CCK8; for inhibition at 500 µM: NIH3T3, read-out: Inhibition% @ 0.5 mM; for inhibition at 1000 µM: NIH3T3, read-out: Inhibition% @ 1 mM; for proliferation (fixed cell morphology): NHI3T3, 0.050 mM for 24 h
Procedure, shortened: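 NIH3T3 cells in F12K/DMEM with 10% heat-inactivated FBS and penicillin/streptomycin. Log-phase cells seeded at 5 × 10^3 cells/well for 24 h, then exposed to a range of test-compound concentrations for 72 h. Single-point inhibition taken at 1 mM and 0.5 mM. CCK8 added for 1–4 h; absorbance read at 450 nm. IC50 by curve fitting; mean (±SD) of ≥3 independent determinations.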

[2] = system: HFL1; experiment: CCK8 antiproliferative assay, human fibroblast cell line; assay type: cell-based; details: for proliferation (fixed cell morphology): HFL1, 0.050 mM for 24 h; for IC50: Homo sapiens, HFL1
Procedure, shortened: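 HFL1 human fibroblasts grown in F12K/DMEM with 10% heat-inactivated FBS and penicillin/streptomycin. Cells treated with test compound for 48 h, and viability read by CCK8 absorbance at 450 nm. Curve fitting gave IC50. For morphology, cells were treated for 24 h, fixed, and imaged by light microscopy with a 10× objective.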

[3] = Solubility in water; assay type: physicochemical; details: compared with 11a and 11b
[4] = system: KM mice; experiment: Acute toxicity experiment and histopathologic examination; assay type: in vivo; details: caudal vein injection, 100/150/300 mg kg^−1
[5] = system: NHI3T3 cells; experiment: Transwell / cell migration assay; assay type: cell-based, mouse
[6] = system: α-SMA; experiment: Immunofluorescence, α-SMA expression; assay type: cell-based, mouse; details: NHI3T3 cells, TGF-β1 (10 ng mL^−1) and 9d (50 μM)
Procedure, shortened: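 NIH3T3 cells grown on coverslips and co-treated with TGF-β1 (10 ng mL−1) and test compound (50 μM) for 24 h. Fixed in 4% paraformaldehyde, then incubated with primary anti-α-SMA overnight at 4 °C. Detected with FITC-conjugated anti-rabbit IgG; nuclei stained with DAPI. Imaged by confocal microscopy; two technical replicates, three biological repeats.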

[7] = system: E-cadherin; experiment: Immunofluorescence, E-cadherin expression; assay type: cell-based, mouse; details: NHI3T3 cells, TGF-β1 (10 ng mL^−1) and 9d (50 μM)
[8] = clinical trials, after administration of pirfenidone; cited from earlier work
[9] = system: NIH3T3 cells; details: pirfenidone, reported in the literature; cited from earlier work
[10] = Mus musculus, NIH3T3, NIH3T3 cells, averages ±SD of at least three determinations
[11] = Mus musculus, NIH3T3, NIH3T3 cells

1-Benzyl-5-(trifluoromethyl)pyridin-2(1H)-one [Compound 7a]
Inhibition% @ 0.5 mM ([1]; NIH3T3 cells, CCK8, 0.5 mM): 20.58% | Inhibition% @ 1 mM ([1]; NIH3T3 cells, CCK8, 1 mM): 40.95% | IC50 ([1]; NIH3T3 cells, averages ±SD of at least three determinations): > 500 µM

CC(=O)Nc1ccc(-n2cc(C(F)(F)F)ccc2=O)cc1 [Compound 4a, N-(4-(2-oxo-5-(Trifluoromethyl)pyridin-1(2H)-yl)phenyl)acetamide]
IC50 [1, 10]: > 1000 µM | inhibition at 500 µM ([1]; Mus musculus): 10.4% | inhibition at 1000 µM ([1]; Mus musculus): 32.6%

CC(=O)Nc1ccc(-n2cc(C)ccc2=O)cc1 [Compound 4b, N-(4-(5-Methyl-2-oxopyridin-1(2H)-yl)phenyl)acetamide]
IC50 [1, 10]: > 1000 µM | inhibition at 500 µM ([1]; Mus musculus): 1.3% | inhibition at 1000 µM ([1]; Mus musculus): 25.7%

CN1CCN(CC(=O)Nc2ccc(-n3cc(C(F)(F)F)ccc3=O)cc2)CC1 [Compound 5a, 2-(4-Methylpiperazin-1-yl)-N-(4-(2-oxo-5-(trifluoromethyl)pyridin-1(2H)-yl)phenyl)acetamide]
IC50 [1, 10]: 341 ± 7.3 µM | inhibition at 500 µM ([1]; Mus musculus): 51.8% | inhibition at 1000 µM ([1]; Mus musculus): 62.4%

CN(C)CC(=O)Nc1ccc(-n2cc(C(F)(F)F)ccc2=O)cc1 [Compound 5b, 2-(Dimethylamino)-N-(4-(2-oxo-5-(trifluoromethyl)pyridin-1(2H)-yl)phenyl)acetamide]
IC50 [1, 10]: > 500 µM | inhibition at 500 µM ([1]; Mus musculus): 34.2% | inhibition at 1000 µM ([1]; Mus musculus): 45.8%

Cc1ccc(=O)n(-c2ccc(NC(=O)[C@@H](C)N(C)C)cc2)c1 [Compound 5c, (R)-2-(Dimethylamino)-N-(4-(5-methyl-2-oxopyridin-1(2H)-yl)phenyl)propanamide]
IC50 [1, 11]: 490 µM | IC50 [1, 10]: 490.2 ± 2.7 µM | inhibition at 500 µM ([1]; Mus musculus): 26.8% | inhibition at 1000 µM ([1]; Mus musculus): 52.9%

CC(=O)Nc1ccc(Cn2cc(C(F)(F)F)ccc2=O)cc1 [Compound 9a, N-(4-((2-oxo-5-(Trifluoromethyl)pyridin-1(2H)-yl)methyl)phenyl)acetamide]
IC50 [1, 10]: 132 ± 2.3 µM | inhibition at 500 µM ([1]; Mus musculus): 68.4% | inhibition at 1000 µM ([1]; Mus musculus): 86.2%

CC(=O)N(C(C)=O)c1ccc(Cn2cc(C(F)(F)F)ccc2=O)cc1 [Compound 9b, N-Acetyl-N-(4-((2-oxo-5-(trifluoromethyl)pyridin-1(2H)-yl)methyl)phenyl)acetamide]
proliferation (fixed cell morphology) [2]: effectively inhibited | IC50 [2]: 48 µM | solubility in water [3]: good solubility in water | IC50 [1, 11]: 87 µM | IC50 [1, 10]: 87.5 ± 0.7 µM | inhibition at 500 µM ([1]; Mus musculus): 80.6% | inhibition at 1000 µM ([1]; Mus musculus): 90.5% | proliferation (fixed cell morphology) [1]: effectively inhibited

CC(=O)Nc1ccc(Cn2cc(C)ccc2=O)cc1 [Compound 9c, N-(4-((5-Methyl-2-oxopyridin-1(2H)-yl)methyl)phenyl)acetamide]
IC50 [1, 10]: 113 ± 1.9 µM | inhibition at 500 µM ([1]; Mus musculus): 72.5% | inhibition at 1000 µM ([1]; Mus musculus): 89%

CC(=O)N(C(C)=O)c1ccc(Cn2cc(C)ccc2=O)cc1 [Compound 9d, N-Acetyl-N-(4-((5-methyl-2-oxopyridin-1(2H)-yl)methyl)phenyl)acetamide]
histopathology (H&E) of liver, kidney, heart, spleen [4]: no pathological abnormalities such as inflammation, injury and necrosis | proliferation (fixed cell morphology) [2]: effectively inhibited | IC50 [2]: 35 µM | solubility in water [3]: good solubility in water | 3T3 cell migration (transwell) ([5]; 9d 50 μM): markedly inhibited | cell migration OD value ([5]; 9d + TGF-β1, OD value of the control is 1.0, TGF-β1 alone about 1.7): about 0.8 | cell migration OD value ([5]; 9d alone, 50 μM, OD value of the control is 1.0): about 0.35 | expression of α-SMA [6]: decreased | expression of E-cadherin [7]: reversed after 9d treatment, higher than the control group | IC50 [1, 11]: 69 µM | IC50 [1, 10]: 69.1 ± 2.7 µM | inhibition at 500 µM ([1]; Mus musculus): 88.4% | inhibition at 1000 µM ([1]; Mus musculus): 98.7% | proliferation (fixed cell morphology) [1]: effectively inhibited | times the anti-fibrosis activity of pirfenidone ([1]; relative to pirfenidone IC50 2.75 mM): more than 40 times

CN1CCN(CC(=O)Nc2ccc(Cn3cc(C(F)(F)F)ccc3=O)cc2)CC1 [Compound 10a, 2-(4-Methylpiperazin-1-yl)-N-(4-((2-oxo-5-(trifluoromethyl)pyridin-1(2H)-yl)methyl)phenyl)acetamide]
IC50 [1, 10]: 246.3 ± 1.8 µM | inhibition at 500 µM ([1]; Mus musculus): 66.5% | inhibition at 1000 µM ([1]; Mus musculus): 87.7%

CN(C)CC(=O)Nc1ccc(Cn2cc(C(F)(F)F)ccc2=O)cc1 [Compound 10d, 2-(Dimethylamino)-N-(4-((2-oxo-5-(trifluoromethyl)pyridin-1(2H)-yl)methyl)phenyl)acetamide]
IC50 [1, 10]: 273.1 ± 1.5 µM | inhibition at 500 µM ([1]; Mus musculus): 52.4% | inhibition at 1000 µM ([1]; Mus musculus): 71.3%

CC(=O)N(C)c1ccc(Cn2cc(C(F)(F)F)ccc2=O)cc1 [Compound 11a, N-Methyl-N-(4-((2-oxo-5-(trifluoromethyl)pyridin-1(2H)-yl)methyl)phenyl)acetamide]
IC50 [1, 10]: 146 ± 5.5 µM | inhibition at 500 µM ([1]; Mus musculus): 67.9% | inhibition at 1000 µM ([1]; Mus musculus): 78.5%

CC(=O)N(C)c1ccc(Cn2cc(C)ccc2=O)cc1 [Compound 11b, N-Methyl-N-(4-((5-methyl-2-oxopyridin-1(2H)-yl)methyl)phenyl)acetamide]
IC50 [1, 10]: 140 ± 9.8 µM | inhibition at 500 µM ([1]; Mus musculus): 66.7% | inhibition at 1000 µM ([1]; Mus musculus): 79.4%

Cc1ccc(=O)n(-c2ccccc2)c1 [pirfenidone, 5-methyl-1-phenyl-2[1H]-pyridone, reference compound]
IC50 [1, 10]: > 1000 µM | inhibition at 500 µM ([1]; Mus musculus): 17.9% | inhibition at 1000 µM ([1]; Mus musculus): 35.7% | incidence of photo-sensitivity [8]: 51.7% | IC50 [9]: 2750 µM

TGF-β1: recombinant TGF-β1, key fibrogenic factor used to induce epithelial–mesenchymal transition and cell migration [reference compound]
cell migration OD value ([5]; TGF-β1 alone, OD value of the control is 1.0): about 1.7
